In publication PMC13102995 (Biomedicine & Pharmacotherapy, 2026):
Read-outs that look alike come from different tables or passages of the source. Values belong to the molecule of their own block, whether it stands above or below them.

Tests used:
[1] = biological target: T1, PLCβ3 (Homo sapiens, UniProt Q01970); test: Surface plasmon resonance binding to pulled-down PLCβ3; conditions: 12.5–200 µM, multi-cycle, HBS-EP+ buffer, 25 °C
T1 sequence (Q01970 1-1234): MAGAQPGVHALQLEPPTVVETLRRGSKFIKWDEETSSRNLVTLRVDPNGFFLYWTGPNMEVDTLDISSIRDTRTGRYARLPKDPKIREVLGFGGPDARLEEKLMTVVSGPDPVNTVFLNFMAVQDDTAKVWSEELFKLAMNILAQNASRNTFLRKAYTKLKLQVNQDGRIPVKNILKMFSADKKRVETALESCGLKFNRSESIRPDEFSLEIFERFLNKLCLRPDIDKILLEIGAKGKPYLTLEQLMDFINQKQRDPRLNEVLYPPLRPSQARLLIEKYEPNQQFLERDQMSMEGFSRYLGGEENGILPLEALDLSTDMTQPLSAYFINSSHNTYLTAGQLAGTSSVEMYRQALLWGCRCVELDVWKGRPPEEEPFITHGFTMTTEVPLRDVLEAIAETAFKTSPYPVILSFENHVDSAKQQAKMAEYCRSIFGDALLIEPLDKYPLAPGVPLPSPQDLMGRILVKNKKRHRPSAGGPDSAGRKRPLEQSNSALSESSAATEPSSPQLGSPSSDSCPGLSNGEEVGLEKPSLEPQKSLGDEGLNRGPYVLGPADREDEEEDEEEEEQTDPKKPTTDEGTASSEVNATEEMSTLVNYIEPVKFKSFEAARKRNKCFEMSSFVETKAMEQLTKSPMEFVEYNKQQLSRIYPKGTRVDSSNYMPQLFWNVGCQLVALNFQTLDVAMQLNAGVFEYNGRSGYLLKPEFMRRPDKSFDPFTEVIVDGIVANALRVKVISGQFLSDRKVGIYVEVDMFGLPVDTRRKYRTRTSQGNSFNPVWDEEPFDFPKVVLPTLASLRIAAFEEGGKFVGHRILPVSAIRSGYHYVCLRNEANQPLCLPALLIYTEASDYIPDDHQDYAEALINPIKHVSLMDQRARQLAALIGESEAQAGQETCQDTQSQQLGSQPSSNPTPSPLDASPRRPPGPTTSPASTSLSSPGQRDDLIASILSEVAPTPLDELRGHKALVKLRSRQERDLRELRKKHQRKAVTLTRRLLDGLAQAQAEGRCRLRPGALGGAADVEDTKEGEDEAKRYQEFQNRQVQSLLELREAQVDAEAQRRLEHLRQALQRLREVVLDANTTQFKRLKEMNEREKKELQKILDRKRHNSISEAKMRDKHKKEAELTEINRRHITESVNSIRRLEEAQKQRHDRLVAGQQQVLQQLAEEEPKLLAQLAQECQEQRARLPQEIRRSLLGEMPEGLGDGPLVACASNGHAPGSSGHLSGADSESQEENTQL
Outline: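 Multi-cycle SPR at 25 °C. Peptides at 12.5–200 µM, including a randomized control peptide, in HBS-EP+, injected over active and reference flow cells for 250 s at 5 µL/min, with return to baseline between cycles. Reference-subtracted binding levels were read at the end of injection after baseline subtraction.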

[2] = Solubility and aggregation observed on preparation of the peptides; type: physicochemical; conditions: observation
[3] = tested on: PLCβ; type: cell-based, Human; conditions: U73122 2 µM, HEK293, mean ± SEM; for inhibition of ACh-induced intracellular Ca2+ response: 1 h, 1 µM ACh
[4] = tested on: PLCβ; test: PIP2 imaging: BK-induced PLCδ-PH-GFP translocation in HEK293T cells; type: cell-based, Human; conditions: PL2003 100 µM, U73122 2 µM, PL2204 1–100 µM; versus vehicle
Outline: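 HEK293T transfected with PLCδ-PH-GFP, replated 24 h later on poly-D-lysine and imaged after another 24 h. Pre-incubation 1 h with test compound (1, 10, 100 µM), vehicle or 2 µM U73122. Baseline 30 s in Ca2+-containing solution, pH 7.4, then 250 nM bradykinin for 2 min. Translocation = ΔF/F0; time to maximum timed from onset; IC50 from Hill-equation fit.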

[5] = tested on: PLCγ; test: TG-induced store-operated calcium; type: cell-based, human; conditions: U73122 2 µM, 1 h; 1 µM TG; HaCaT; mean ± SEM, N = 2
Outline: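 HaCaT on coverslips used 48 h after plating, loaded with 6 µg/mL Fluo-4 AM/0.05% Pluronic plus test compound (100 µM), 0.1% DMSO or 2 µM U73122 for 1 h, then washed ≥20 min. In Ca2+-free solution, 1 µM thapsigargin/0.1 mM EGTA for 3 min, then 2 mM Ca2+ to trigger SOC entry. Cells ≥20 AFU analysed; ΔFSOC/ΔFTG normalised to vehicle.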

[6] = tested on: neonatal rat dorsal root ganglion (DRG) neurons; type: cell-based; conditions: U73122 5 µM, 1 h; 500 nM capsaicin pulses, 1 µM BK
Outline: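 DRG neurons from 3–5-day-old Wistar rats, collagenase IA digested (2.5 mg/mL, 1 h), grown 48 h on 60-electrode arrays (poly-L-lysine/laminin) with NGF and cytosine arabinoside. Test compound (100 µM) or 0.1% DMSO pre-incubated 1 h in serum medium without NGF; PLC inhibitor at 5 µM. Three 30-s pulses of 500 nM capsaicin (P1–P3); bradykinin used at 1 µM.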

binding to pulled-down PLCβ3 (SPR) [1]: strongly reduced binding levels
Molecule: Ac-IVSNRYSK-NH2 [randomized PL2204]

Molecule: Ac-IYSSNV-NH2 [PL2005]
solubility ([2]; in different solvents): solubility problems in different solvents
aqueous solubility ([2]; prepared in 0.4% DMSO in extracellular solution): poor aqueous solubility

Molecule: COc1ccc2c(c1)CC[C@@H]1[C@@H]2CC[C@]2(C)[C@@H](NCCCCCCN3C(=O)C=CC3=O)CC[C@@H]12 [Peptide U73122, 1-(6-((17β-3-methoxyestra-1,3,5(10)-trien-17-yl)amino)hexyl)-1H-pyrrole-2,5-dione]
inhibition of ACh-induced intracellular Ca2+ response ([3]; experiment of Fig. 2B): 40.5 ± 9.4%
inhibition of ACh-induced intracellular Ca2+ response ([3]; experiment of Fig. 2C): 65.4 ± 4.3%
inhibition of ACh-induced intracellular Ca2+ response ([3]; experiment of Fig. 2D): 51.9 ± 7.5%
percentage of ACh-responsive cells normalized to vehicle ([3]; experiment of Fig. 2C): 66.7 ± 9.3%
percentage of ACh-responsive cells normalized to vehicle ([3]; experiment of Fig. 2D): 62.0 ± 12.0%
time to reach maximum PLCδ-PH-GFP translocation [4]: does not modify
SOC activity (ΔFSOC / ΔFTG normalized to vehicle) [5]: 55.4 ± 9.4
inhibition of BK-induced TRPV1 sensitization (P3 - P2) [6]: did not significantly attenuate
